One assay deals with NDM-1 (Klebsiella pneumoniae, UniProt C7C422). Put plainly: In vitro enzyme inhibition assay, purified recombinant NDM-1. It counts as biochemical. The method, boiled down:
(§1)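 Purified recombinant enzyme at 4 nM was preincubated 5–10 min at RT with varying inhibitor concentrations. Buffer was 50 mM HEPES pH 7.5, 0.2% DMSO, 1% PEG 4000, with either 10 μM ZnSO4 or no zinc (Chelex-100-treated, 2 h, filtered). Reactions were started with nitrocefin (30 μM final, A490) or meropenem (50 μM final, A300) and followed 60 s. IC50 came from the linear portion of progress curves. Duplicates.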

For assay [1], the system named is E. coli expressing blaNDM-1. Put plainly: Meropenem rescue concentration, antimicrobial susceptibility test. It counts as cell-based, Escherichia coli. The note with it: for RC in MHB, NDM-1: rescue concentration at meropenem 2 μg/mL. The method, boiled down: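 Checkerboard broth microdilution in Mueller–Hinton broth against E. coli carrying the plasmid-borne MBL gene. Meropenem used five 2-fold dilutions and the test compound six 2-fold dilutions, within 0.5–64 μg/mL; the test compound was dissolved in water or 50% methanol. Inoculum was adjusted to OD625 0.08–0.10, then diluted 200-fold. Incubation was 20 h static at 37 °C, read at OD600. RC is the compound concentration restoring susceptibility at meropenem 2 μg/mL. ≥2 replicates.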

Assay [2] can be described thus: Zn2+ affinity by competition with colorimetric PAR assay. It counts as binding. The note with it: read-out: Kd,Zn2; PAR 100 μM, ZnSO4 10 μM, pH 7.5, 3 h at 25 °C. The method, boiled down: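 The test compound was titrated into Chelex-100-treated 20 mM HEPES, 100 mM NaCl, pH 7.5, containing PAR 100 μM and ZnSO4 10 μM, then incubated 3 h at 25 °C. Zn2+ displacement from PAR was read as the fall in absorbance at 492 nm. Kd was estimated from the known PAR stability constant at pH 7.4.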

Another assay concerns the target VIM-2 (Escherichia coli, UniProt Q5U7L7). Put plainly: In vitro enzyme inhibition assay, purified recombinant VIM-2. It counts as biochemical. The method, boiled down:
as §1

In another assay the target is IMP-7. Put plainly: In vitro enzyme inhibition assay, purified recombinant IMP-7. It counts as biochemical. The note with it: read-out: IC50 IMP-7 - Zn; Zn2+-depleted (Chelex-100-treated) buffer. A digest of the protocol:
as §1

The mark [3] stands for this setting: IC50 NDM-1 + Zn, Zn2+-supplemented (10 μM) buffer.
The mark [4] stands for this setting: IC50 NDM-1 - Zn, Zn2+-depleted (Chelex-100-treated) buffer.

Chain of NDM-1 (C7C422 29-270, looked up, species assumed): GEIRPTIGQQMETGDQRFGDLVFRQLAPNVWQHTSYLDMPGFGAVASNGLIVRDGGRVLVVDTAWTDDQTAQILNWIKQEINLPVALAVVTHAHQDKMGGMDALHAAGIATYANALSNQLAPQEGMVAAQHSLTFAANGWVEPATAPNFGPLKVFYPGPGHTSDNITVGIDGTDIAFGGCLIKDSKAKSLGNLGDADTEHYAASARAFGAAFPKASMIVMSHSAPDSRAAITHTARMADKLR

For orientation: IC50 means the midpoint of a concentration-inhibition curve. In general, Kd refers to the free concentration of one partner at which half of the binding sites on the other are occupied at equilibrium, for simple one-to-one binding. In the case of `N[C@@H](CN[C@@H](CN[C@H](C(=O)O)c1ccc(O)cc1)C(=O)O)C(=O)O` [Compound 22, (S)-2-Amino-3-(((S)-1-carboxy-2-(((S)-carboxy(4-hydroxyphenyl)methyl)amino)ethyl)amino)propanoic Acid], the values for the half-maximal inhibitory concentration (IC50) at NDM-1 (setting [3]) and on NDM-1 (setting [4]) were 283 ± 27.4 µM and 23 ± 3.6 µM, respectively. In assay [1], the “RC in MHB, NDM-1” value was over 64 µg/mL. Moreover, in assay [2], the dissociation constant Kd turned out to be 0.0095 ± 0.0065 µM.
For the molecule `CC(C)(S)C(NC[C@H](NC[C@H](N)C(=O)O)C(=O)O)C(=O)O` (stereo in doubt) [Compound 14, (R)-2-(((S)-2-(((S)-2-Amino-2-carboxyethyl)amino)-2-carboxyethyl)amino)-3-mercapto-3-methylbutanoic Acid], the IC50 at NDM-1 (setting [3]) was 112 ± 4.8 µM; on NDM-1 (setting [4]), 185 ± 7.8 µM; on VIM-2, 246 ± 17 µM; at IMP-7, over 500 µM. Also, the “RC in MHB, NDM-1” value in assay [1] worked out at 32 µg/mL. Moreover, the Kd in assay [2] came to 0.0026 ± 0.0004 µM.
Turning to `N[C@@H](CN[C@@H](CN[C@@H](Cc1cccs1)C(=O)O)C(=O)O)C(=O)O` [Compound 23, (S)-2-Amino-3-(((S)-1-carboxy-2-(((S)-1-carboxy-2-(thiophen-2-yl)ethyl)amino)ethyl)amino)propanoic Acid], the IC50 is 42.2 ± 4.1 µM on NDM-1 (setting [3]) and 9.7 ± 1.7 µM at NDM-1 (setting [4]). In addition, the “rescue concentration (RC), biological activity” value in assay [1] (meropenem 2 μg/mL, resistant E. coli, MBL not given) is reported as over 8 μg/mL. Moreover, in assay [1], the “RC in MHB, NDM-1” value came out at 64 µg/mL. Also, the dissociation constant Kd in assay [2] amounted to 0.0042 ± 0.0025 µM.
With `NC(Cc1ccc(O)cc1)C(=O)N[C@@H](CN[C@@H](CN[C@@H](CC(=O)O)C(=O)O)C(=O)O)C(=O)O` (stereo in doubt) [Compound 2, ((S)-2-(((S)-2-((R)-2-Amino-3-(4-hydroxyphenyl)propanamido)-2-carboxyethyl)amino)-2-carboxyethyl)-L-aspartic Acid], the figures for the concentration for half-maximal inhibition (IC50) on NDM-1 (setting [3]) and at NDM-1 (setting [4]) were over 100 µM and over 500 µM, respectively. The “RC in MHB, NDM-1” value in assay [1] was over 64 µg/mL. Moreover, the dissociation constant (Kd) in assay [2] stood at 0.0014 ± 0.00056 µM.
The corresponding values for `N[C@@H](CN[C@@H](CNC(CS)C(=O)O)C(=O)O)C(=O)O` (stereo in doubt) [Compound 12, (S)-2-Amino-3-(((S)-1-carboxy-2-(((R)-1-carboxy-2-mercaptoethyl)amino)ethyl)amino)propanoic Acid] are 404 ± 18.2 µM, 5.8 ± 0.5 µM, 32 µg/mL and 0.0044 ± 0.0018 µM.
With `N[C@@H](CN[C@@H](CN[C@@H](Cc1ccc(OP(=O)(O)O)cc1)C(=O)O)C(=O)O)C(=O)O` (mixture of isomers) [Compound 21, (S)-2-Amino-3-(((S)-1-carboxy-2-(((S)-1-carboxy-2-(4-(phosphonooxy)phenyl)ethyl)amino)ethyl)amino)propanoic Acid], the concentration for half-maximal inhibition (IC50) stood at 54 ± 5.6 µM at NDM-1 (setting [3]) and 25.1 ± 8.3 µM at NDM-1 (setting [4]). Moreover, in assay [1], the “RC in MHB, NDM-1” value came out at 64 µg/mL. Also, the Kd in assay [2] was found to be 0.0108 ± 0.0081 µM.
`CN[C@@H](CN[C@@H](CN[C@@H](CC(=O)O)C(=O)O)C(=O)O)C(=O)O` [Compound 3, ((S)-2-Carboxy-2-(((S)-2-carboxy-2-(methylamino)ethyl)amino) Ethyl)-L-aspartic Acid]: the half-maximal inhibitory concentration (IC50) was 95.3 ± 3 µM at NDM-1 (setting [3]) and over 500 µM on NDM-1 (setting [4]). Further, in assay [2], the dissociation constant (Kd) was 0.0087 ± 0.0009 µM.
As to `NCC(=O)N[C@@H](CN[C@@H](CN[C@@H](CC(=O)O)C(=O)O)C(=O)O)C(=O)O` [Compound 1, ((S)-2-(((S)-2-(2-Aminoacetamido)-2-carboxyethyl)amino)-2-carboxyethyl)-L-aspartic Acid], the IC50 at NDM-1 (setting [3]) is over 100 µM; at NDM-1 (setting [4]), over 500 µM. For the same molecule, in assay [1], the “RC in MHB, NDM-1” value was over 64 µg/mL. Moreover, the Kd in assay [2] is 0.0199 ± 0.0032 µM.
Consider `N[C@@H](CN[C@@H](CNC(CS)C(=O)O)C(=O)O)C(=O)O` (stereo in doubt) [Compound 11, (S)-2-Amino-3-(((S)-1-carboxy-2-(((S)-1-carboxy-2-mercaptoethyl)amino)ethyl)amino)propanoic Acid], for which the IC50 on NDM-1 (setting [3]) worked out at 15.6 ± 0.2 µM; on NDM-1 (setting [4]), 21.5 ± 0.8 µM; on VIM-2 it was 22 ± 1 µM; on IMP-7 it was 328 ± 15 µM. Besides, the “RC in MHB, NDM-1” value in assay [1] was 32 µg/mL. The Kd in assay [2] turned out to be 0.0002 ± 5e-05 µM.
For `N[C@@H](CN[C@@H](CN[C@@H](CC(=O)O)C(=O)O)C(=O)O)CSCCO` [Compound 8, ((S)-2-(((S)-2-Amino-3-((2-hydroxyethyl)thio)propyl)amino)-2-carboxyethyl)-L-aspartic Acid], the concentration for half-maximal inhibition (IC50) is over 250 µM at NDM-1 (setting [3]) and over 500 µM on NDM-1 (setting [4]). Besides, the “RC in MHB, NDM-1” value in assay [1] amounted to 64 µg/mL. The Kd in assay [2] came to 0.06 ± 0.013 µM.
Turning to `Cc1ccc(SC[C@@H](N)CN[C@@H](CN[C@@H](CC(=O)O)C(=O)O)C(=O)O)cc1` [Compound 5, ((S)-2-(((S)-2-Amino-3-(P-tolylthio)propyl)amino)-2-carboxyethyl)-L-aspartic Acid], the 50% inhibitory concentration (IC50) is 104 ± 2 µM at NDM-1 (setting [3]) and 97.2 ± 34.2 µM on NDM-1 (setting [4]). The “RC in MHB, NDM-1” value in assay [1] came out at 32 µg/mL. In assay [2], the equilibrium dissociation constant (Kd) was 0.0014 ± 0.00056 µM.
For `N[C@@H](CN[C@@H](CN[C@@H](CC(=O)O)C(=O)O)CSc1ccccc1)C(=O)O` [Compound 9, ((S)-2-(((S)-2-Amino-2-carboxyethyl)amino)-3-(phenylthio)propyl)-L-aspartic Acid], in that order: 58 ± 5 µM, over 500 µM, over 64 µg/mL and 0.0023 ± 0.0019 µM.
Consider `CCCSC[C@@H](N)CN[C@@H](CN[C@@H](CC(=O)O)C(=O)O)C(=O)O` [Compound 7, ((S)-2-(((S)-2-Amino-3-(propylthio)propyl)amino)-2-carboxyethyl)-L-aspartic Acid], for which the figures for the half-inhibitory concentration (IC50) at NDM-1 (setting [3]) and at NDM-1 (setting [4]) were 29.2 ± 1 µM and over 500 µM, respectively. Besides, the “RC in MHB, NDM-1” value in assay [1] was over 64 µg/mL. Moreover, the Kd in assay [2] turned out to be 0.109 ± 0.04 µM.
Regarding `N=C(N)NCCC[C@H](NC[C@H](NC[C@H](N)C(=O)O)C(=O)O)C(=O)O` [Compound 17, ((S)-2-(((S)-2-Amino-2-carboxyethyl)amino)-2-carboxyethyl)-L-arginine], the IC50 on NDM-1 (setting [3]) is over 100 µM; at NDM-1 (setting [4]) it was over 1000 µM. For the same molecule, in assay [1], the “RC in MHB, NDM-1” value was over 64 µg/mL. The Kd in assay [2] worked out at 0.024 ± 0.006 µM.
For `N[C@@H](CN[C@@H](CN[C@@H](CO)C(=O)O)C(=O)O)C(=O)O` [Compound 19, (S)-2-Amino-3-(((S)-1-carboxy-2-(((S)-1-carboxy-2-hydroxyethyl)amino)ethyl)amino)propanoic Acid], in that order: 80 ± 0.7 µM, over 1000 µM, 32 µg/mL and 0.0045 ± 0.00175 µM.
`N[C@@H](CN[C@@H](CN[C@@H](CCS)C(=O)O)C(=O)O)C(=O)O` [Compound 13, ((S)-2-(((S)-2-Amino-2-carboxyethyl)amino)-2-carboxyethyl)-L-homocysteine]: the IC50 at NDM-1 (setting [3]) was over 100 µM; at NDM-1 (setting [4]) it was over 1000 µM. The “RC in MHB, NDM-1” value in assay [1] turned out to be 64 µg/mL.

The values are drawn from paper PMC8829947 (ACS Omega, 2022).
